Results from ChEMBL document CHEMBL2062476, “One pot efficient diversity oriented synthesis of polyfunctional styryl thiazolopyrimidines and their bio-evaluation as antimalarial and anti-HIV agents” (Eur J Med Chem, 2012).
Values after ≈ are worked out from the molar mass of the structure shown.

How the values were obtained:
[1] = system: Human immunodeficiency virus; assay: Inhibition of HIV reverse transcriptase activity at 100 ug/ml incubated at 37 degC for 1 hr by ELISA RT assay
Outline: (§1)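 Colorimetric ELISA kit: template/primer with dNTPs (digoxigenin- and biotin-labelled dUTP) plus HIV-1 RT in lysis buffer, 60 µl total, 37 °C for 1 h; no-RT lysis buffer as negative control. Product captured on streptavidin plate 1 h at 37 °C, anti-DIG-POD (200 mU/mL) 1 h, ABTS substrate; OD 405 nm (reference 490 nm).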

[2] = Selectivity index, ratio of CC50 for african green monkey Vero C1008 cells to IC50 for chloroquine sensitive Plasmodium falciparum 3D7; type: functional
Outline: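 SI = CC50 in Vero cells (resazurin, 72 h) divided by IC50 against P. falciparum 3D7. The IC50 came from a SYBR green assay: cultures in RPMI-1640 with 0.5% AlbuMaxII and 15 µM hypoxanthine, 4% haematocrit, 1% parasitaemia, two-fold dilutions, 72 h at 37 °C. Lysis with SYBR green for 4 h, read at ex 485/em 535 nm.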

[3] = system: Human immunodeficiency virus; assay: Inhibition of HIV reverse transcriptase activity at 10 ug/ml incubated at 37 degC for 1 hr by ELISA RT assay; outline: as §1
Plasmodium falciparum [4] = assay: Antimalarial activity against chloroquine sensitive Plasmodium falciparum 3D7 infected in RBCs incubated for 72 hrs by SYBRgreen dye based fluorometric assay; type: functional, organism-based; conditions: 3D7, 72 h
Outline: (§2)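 Parasites kept in RPMI-1640 (HEPES) with 0.5% AlbuMaxII, 0.2% glucose, 0.2% NaHCO3, 15 µM hypoxanthine, 37 °C, 5% CO2. Compounds in DMSO (10mg/mL stock), two-fold serial dilutions. Infected erythrocytes added at 4% haematocrit, 1% parasitaemia, incubated 72 h. Lysis buffer with SYBR green added for 4 h in the dark at room temp. Fluorescence read at ex 485/em 535 nm. IC50 taken from parasite DNA content relative to controls.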

[5] = Cytotoxicity against african green monkey Vero C1008 cells incubated for 72 hrs by resazurin dye based fluorometric assay; type: cell-based; conditions: chlorocebus sabaeus
Outline: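 Vero (C1008) cells grown in MEM with 15% FBS, 37 °C, 5% CO2; trypsinized, seeded at 1 × 10^5 cells/mL and left to adhere overnight. Serial compound dilutions added for 72 h. Resazurin added, fluorescence read after 4 h; CC50 derived from viability.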

Plasmodium falciparum [6] = assay: Antimalarial activity against chloroquine resistant Plasmodium falciparum K1 infected in RBCs incubated for 72 hrs by SYBRgreen dye based fluorometric assay; type: functional, organism-based; conditions: K1, 72 h; outline: as §2
[7] = Selectivity index, ratio of CC50 for african green monkey Vero C1008 cells to IC50 for chloroquine resistant Plasmodium falciparum K1; type: functional
Outline: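 Vero C1008 cells grown in MEM with 15% FBS. Seeded at 1 × 10^5 cells/mL, left to adhere overnight, then exposed to serial compound dilutions for 72 h. Viability read by resazurin fluorescence after 4 h and CC50 derived. SI = CC50 / IC50 against K1, with IC50 from the 72 h SYBR green parasite assay.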

Compound	inhibition [1] [%]	Ratio CC50/IC50 [2]	inhibition [3] [%]	IC50 (Plasmodium falciparum [4]) [µg/mL]	CC50 at 72 h [5] [µg/mL]	IC50 (Plasmodium falciparum [6]) [µg/mL]	Ratio CC50/IC50 [7]
COc1cc(/C=C/C(=O)C2=C(/C=C/c3cc(OC)c(OC)c(OC)c3)N=C3SC=C(C)N3C2c2ccccc2)cc(OC)c1OC (stereo not given)	66.9	520.94	5.69	0.5 (≈ 0.78 µM)	260 (≈ 407 µM)	< 0.3	>868.23
CC1=CSC2=NC(/C=C/c3ccc(OCc4ccccc4)cc3)=C(C(=O)/C=C/c3ccc(OCc4ccccc4)cc3)C(c3ccc(Cl)cc3)N12 (stereo not given)	18.6	>71.74	17.6	6.97 (≈ 9.85 µM)	> 500	19.6 (≈ 27.6 µM)	>25.56
CC1=CSC2=NC(/C=C/c3ccccc3)=C(C(=O)/C=C/c3ccccc3)C(c3ccccc3)N12 (stereo not given)	49.6	342.93	42.3	0.57 (≈ 1.24 µM)	195 (≈ 424 µM)	0.79 (≈ 1.72 µM)	247.43
COc1ccc(C2C(C(=O)/C=C/c3cccs3)=C(/C=C/c3cccs3)N=C3SC=C(C)N32)cc1 (stereo not given)	54.4	45.48	47.7	5.17 (≈ 10.3 µM)	235 (≈ 468 µM)	2.03 (≈ 4.04 µM)	115.83
CC1=CSC2=NC(/C=C/c3ccc(Cl)cc3)=C(C(=O)/C=C/c3ccc(Cl)cc3)C(c3ccccc3)N12 (stereo not given)	53.4	49.03	42.6	5.15 (≈ 9.73 µM)	252 (≈ 477 µM)	2.71 (≈ 5.12 µM)	93.17
CC1=CSC2=NC(/C=C/c3ccc(OCc4ccccc4)cc3)=C(C(=O)/C=C/c3ccc(OCc4ccccc4)cc3)C(c3ccccc3)N12 (stereo not given)	56.3	>20.39	47.7	24.5 (≈ 36.4 µM)	> 500	4.3 (≈ 6.39 µM)	>116.28
COc1ccc(/C=C/C(=O)C2=C(/C=C/c3ccc(OC)cc3)N=C3SC=C(C)N3C2c2ccccc2)cc1 (stereo not given)	32.7	163.56	40.6	2.19 (≈ 4.21 µM)	358 (≈ 688 µM)	< 0.76	>471.31
CC1=CSC2=NC(/C=C/c3ccccc3Cl)=C(C(=O)/C=C/c3ccccc3Cl)C(c3ccccc3)N12 (stereo not given)	73.4	367.88	38.9	0.56 (≈ 1.06 µM)	206 (≈ 389 µM)	0.36 (≈ 0.68 µM)	572.25
CC1=CSC2=NC(/C=C/c3ccc(Br)cc3)=C(C(=O)/C=C/c3ccc(Br)cc3)C(c3ccc(Cl)cc3)N12 (stereo not given)	26.5	330.51	17.8	1.27 (≈ 1.95 µM)	420 (≈ 643 µM)	1.22 (≈ 1.87 µM)	344.06
CC1=CSC2=NC(/C=C/c3ccc(Br)cc3)=C(C(=O)/C=C/c3ccc(Br)cc3)C(c3ccccc3)N12 (stereo not given)	55.4	52.48	39.8	5.38 (≈ 8.7 µM)	282 (≈ 457 µM)	2.5 (≈ 4.04 µM)	112.93
CC1=CSC2=NC(/C=C/c3ccc(Cl)cc3)=C(C(=O)/C=C/c3ccc(Cl)cc3)C(c3ccc(Cl)cc3)N12 (stereo not given)	11.4	363.57	10.6	0.85 (≈ 1.51 µM)	309 (≈ 548 µM)	0.6 (≈ 1.06 µM)	515.05
COc1ccc(C2C(C(=O)/C=C/c3ccc4c(c3)OCO4)=C(/C=C/c3ccc4c(c3)OCO4)N=C3SC=C(C)N32)cc1 (stereo not given)	70.8	106	58.8	3.94 (≈ 6.81 µM)	418 (≈ 722 µM)	1.14 (≈ 1.97 µM)	–
Cc1ccnc2c1NC(=O)c1cccnc1N2C1CC1	–	–	97.9	–	–	–	–
CC1=CSC2=NC(/C=C/c3ccc4c(c3)OCO4)=C(C(=O)/C=C/c3ccc4c(c3)OCO4)C(c3ccccc3)N12 (stereo not given)	–	97.97	–	5.07 (≈ 9.24 µM)	497 (≈ 905 µM)	1.09 (≈ 1.99 µM)	455.71
CC1=CSC2=NC(/C=C/c3cccc(Cl)c3)=C(C(=O)/C=C/c3cccc(Cl)c3)C(c3ccccc3)N12 (stereo not given)	54.5	361.96	15.4	0.79 (≈ 1.49 µM)	286 (≈ 540 µM)	1.2 (≈ 2.27 µM)	238.29
CC1=CSC2=NC(/C=C/c3ccccc3Cl)=C(C(=O)/C=C/c3ccccc3Cl)C(c3ccc(Cl)cc3)N12 (stereo not given)	26.1	72.84	18	5.9 (≈ 10.5 µM)	430 (≈ 762 µM)	2.79 (≈ 4.95 µM)	154.03
COc1cc(/C=C\C2=C(C(=O)/C=C/c3cc(OC)c(OC)c(OC)c3)C(c3cc(OC)c(OC)c(OC)c3)N3C(C)=CSC3=N2)cc(OC)c1OC (stereo not given)	55.9	24.44	48.4	6.82 (≈ 9.33 µM)	167 (≈ 228 µM)	< 0.76	>219.3
CC1=CSC2=NC(/C=C/c3ccc(F)cc3)=C(C(=O)/C=C/c3ccc(F)cc3)C(c3ccccc3)N12 (stereo not given)	59.2	114.22	30	2.68 (≈ 5.4 µM)	306 (≈ 616 µM)	1.59 (≈ 3.2 µM)	192.53
CC1=CSC2=NC(/C=C/c3ccccc3)=C(C(=O)/C=C/c3ccccc3)C(c3ccc(Cl)cc3)N12 (stereo not given)	30.6	639.3	23.6	0.5 (≈ 1.01 µM)	320 (≈ 646 µM)	0.27 (≈ 0.545 µM)	1183.89
CC1=CSC2=NC(/C=C/c3cccc(Cl)c3)=C(C(=O)/C=C/c3cccc(Cl)c3)C(c3ccc(Cl)cc3)N12 (stereo not given)	16.6	141.02	13.2	2.25 (≈ 3.99 µM)	317 (≈ 563 µM)	< 0.76	>417.5
COc1ccc(C2C(C(=O)/C=C/c3ccc(Cl)cc3)=C(/C=C/c3ccc(Cl)cc3)N=C3SC=C(C)N32)cc1 (stereo not given)	50.9	51.42	31.2	5.3 (≈ 9.47 µM)	273 (≈ 487 µM)	1.49 (≈ 2.66 µM)	182.89
COc1ccc(C2C(C(=O)/C=C/c3ccc(F)cc3)=C(/C=C/c3ccc(F)cc3)N=C3SC=C(C)N32)cc1 (stereo not given)	41.4	50.65	9.22	5.15 (≈ 9.78 µM)	261 (≈ 495 µM)	1.09 (≈ 2.07 µM)	239.29
